TAAR1 antag: human TAAR1 antagonism; CHO RD-HGA16 TAAR1, Fluo-8 calcium fluorescence, antagonist; 360,000 compounds, 1.5% hits; AID 624466; inhibition, % at 3 µM;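 active = inhibition above a per-plate cutoff, the mean inhibition of test compounds on that plate plus 3 SD, cut at about 49% in these data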
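Test system: RD-HGA16 CHO cells with stable hTAAR1 and Gα16 / Probe or stimulus: EC80 β-phenethylamine stimulus / Times: seeding 17-24 h prior, 75-min 37 °C, 30-min RT dye loading / Detection: Fluo-8 calcium-sensitive fluorescence / Read-out basis: % inhibition scaled between DMSO and EC80 PEA controls / Repeats: singlicate, one well per test compound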
CHRM1 agonist: activates human CHRM1 receptor; P11229; 360,000 compounds, 0.33% hits; CHO-K1 hM1, Fluo-8 calcium fluorescence, agonist mode; 0% DMSO, 100% acetylcholine EC100; AID 588814; activation, % at 3 µM;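 active = activation above the run's mean compound activation plus 3 SD, cut at about 16% in these data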;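 also: peak over basal fluorescence ratio within a 140 s kinetic read after compound addition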
Target sequence (P11229 whole entry, looked up): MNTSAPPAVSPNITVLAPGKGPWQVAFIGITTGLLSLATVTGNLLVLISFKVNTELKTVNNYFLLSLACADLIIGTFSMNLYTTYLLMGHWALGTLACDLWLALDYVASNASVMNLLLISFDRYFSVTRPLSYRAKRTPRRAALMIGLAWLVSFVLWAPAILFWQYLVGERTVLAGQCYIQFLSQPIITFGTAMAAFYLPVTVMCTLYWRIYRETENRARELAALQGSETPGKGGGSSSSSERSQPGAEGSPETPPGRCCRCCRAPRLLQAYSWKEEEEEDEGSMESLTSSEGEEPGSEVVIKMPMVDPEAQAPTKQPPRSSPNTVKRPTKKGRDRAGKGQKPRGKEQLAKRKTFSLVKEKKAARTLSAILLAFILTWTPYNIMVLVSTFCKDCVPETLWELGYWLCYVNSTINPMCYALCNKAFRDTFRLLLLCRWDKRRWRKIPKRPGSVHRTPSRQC
CHRM1 antagonist: human CHRM1 antagonism | P11229 | CHO-K1 hM1, Fluo-8 calcium fluorescence, ACh EC80 antagonist | inhibition, % at 3 µM | 360,000 compounds, 1.3% hits;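 active = percent inhibition above its own plate's cutoff, namely the mean of that plate's compound wells plus 3 SD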;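 also: peak over basal fluorescence ratio during 140 s after agonist addition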
CHRM1 PAM: potentiates human M1 receptor response to acetylcholine. AID 588819. P11229. activation, % at 3 µM. 360,000 compounds, 0.088% hits. CHO-K1 hM1, Fluo-8 calcium fluorescence, ACh EC20; 0% = ACh EC20, 100% = maximal ACh; in the data active = activation above about 19%, passing the limit was not always enough
TAAR1 agonist: human TAAR1 agonism. activation, % at 3 µM. 360,000 compounds, 0.99% hits. AID 624467. CHO RD-HGA16 TAAR1, Fluo-8 calcium fluorescence; vehicle wells 0%, saturating PEA agonist 100%. Q96RJ0;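 active = activation above the mean activation of all test compounds in the run plus 3 SD, cut at about 38% in these data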
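Signal – calcium-sensitive Fluo-8 signal, excitation 470-495, emission 515-575 nm · System – RD-HGA16 (CHO) cells co-expressing Gα16 and hTAAR1 · Incubation – 17-24 h seeding, 75 min 37 °C dye, 30 min RT · Compound dosing – 3 µM single concentration · Repeats – no replicates (n 1)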
TAAR1 nonsel count: nonselective antagonism, TAAR1 counter-screen. shares compounds with TAAR1 antag. counterscreen cell line, calcium fluorescence, antagonist mode. inhibition, % at 3 µM. 2,400 compounds, 77% hits. AID 651780; in the data active = inhibition above about 22%;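 also: CHO-Ga16 host cells stimulated with ATP at an EC80 level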
TAAR1 ant conf: confirmation of human TAAR1 antagonists; 2,400 compounds, 40% hits; inhibition, % at 3 µM; shares compounds with TAAR1 antag; TAAR1-expressing cells, fluorescence antagonist read-out; AID 651785; in the data active = inhibition above about 49%;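 also: CHO-Ga16 host cells challenged with agonist PEA near its EC80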
Ga16 nonsel ag: counter-screen for TAAR1 antagonists: nonselective Ga16 agonists; shares compounds with TAAR1 antag; Ga16-expressing cells, calcium fluorescence, agonist counterscreen; activation, % at 3 µM; 2,400 compounds, 18% hits; AID 651953; in the data active = activation above about 12%
TAAR1 ag count: counter-screen for human TAAR1 antagonists: TAAR1 agonists | hTAAR1 cell line, fluorescence activation, agonist mode | AID 651955 | shares compounds with TAAR1 antag | 2,400 compounds, 2% hits | activation, % at 3 µM; in the data active = activation above about 37%;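 also: CHO cells stably expressing TAAR1 with calcium dye readout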
Of the large screens only hits and unclear results are named; the others gave an inactive call (follow-up assays come after a bar, where shown). A selection: hits, their analogues and other compounds. The true share with any hit is near 3.4%.

C#CCOCCOCCOCCNc1nc(N2CCN(C(=O)[C@H](CCCN=C(N)N)n3cc(C(N)[C@@H](C)CC)nn3)CC2)nc(N2CCN(C(=O)[C@H](CCC(=O)O)n3cc([C@@H](N)CO)nn3)CC2)n1 (stereo partly specified)	none
CCOc1ccc(NC(=O)CCC(=O)N2CCSc3ccccc32)cc1	TAAR1 antag 61.9 | TAAR1 nonsel count 24.7 | TAAR1 ant conf inactive | Ga16 nonsel ag inactive | TAAR1 ag count inactive
Fc1cccc(NC(=S)Nc2cccnc2)c1	none
COc1ccc(-c2c(C)nc3c(-c4ccccn4)cnn3c2N)cc1	TAAR1 antag 67 | TAAR1 nonsel count 24 | TAAR1 ant conf 62 | Ga16 nonsel ag inactive | TAAR1 ag count inactive
O=C(CSc1ncccn1)NCCC1=CCCCC1	none
CC1=C(C(=O)Nc2cc(C(=O)N3CCN(c4cccc(C)c4C)CC3)ccc2C)SCCO1	TAAR1 antag 62 | TAAR1 nonsel count 34 | TAAR1 ant conf inactive | Ga16 nonsel ag inactive | TAAR1 ag count inactive
O=C(Cc1c[nH]c2ccccc12)Nc1ccc(Nc2cccnc2)c(-c2cccc(Cl)c2)c1	TAAR1 antag 72 (no result: CHRM1 agonist, CHRM1 antagonist, CHRM1 PAM) | TAAR1 nonsel count 29 | TAAR1 ant conf inactive | Ga16 nonsel ag inactive | TAAR1 ag count inactive
COc1cc(C)ccc1NC(=O)Cc1csc(NC(=O)Nc2ccccc2OC)n1	TAAR1 antag 66.2 | TAAR1 nonsel count 33.8 | TAAR1 ant conf 53.3 | Ga16 nonsel ag inactive | TAAR1 ag count inactive
CCOC(=O)C1CCCN(c2c(C(=O)c3ccccc3)cnc3ccc(OC)cc23)C1 (stereo unspecified)	TAAR1 antag 86, CHRM1 agonist 62, CHRM1 antagonist 51 | TAAR1 nonsel count inactive | TAAR1 ant conf 66 | Ga16 nonsel ag inactive | TAAR1 ag count inactive
COCCNC(=S)N(C)[C@H]1C[C@H]2c3[nH]c4ccccc4c3CCN2C(=O)[C@H]1[C@H](C)O	none (no result: CHRM1 agonist, CHRM1 antagonist, CHRM1 PAM)
Cc1ccc(C(=O)Nc2cccc(C(F)(F)F)c2)cc1Nc1ncnc2nc[nH]c12	TAAR1 antag 52 | TAAR1 nonsel count 32 | TAAR1 ant conf inactive | Ga16 nonsel ag inactive | TAAR1 ag count inactive
CCCc1cc2c(OC)ccc(O)c2c(=O)n1C	none (no result: CHRM1 agonist, CHRM1 antagonist, CHRM1 PAM)
NS(=O)(=O)c1ccc(CCNC(=O)c2ccc(Cl)c(S(=O)(=O)NCc3ccco3)c2)cc1	none
O=C1C(=Cc2cccs2)C(=O)c2ccccc21	TAAR1 antag 104 | TAAR1 nonsel count inactive | TAAR1 ant conf inactive | Ga16 nonsel ag inactive | TAAR1 ag count inactive
COc1ccc(CN2C(=O)C(CC(=O)NCCCCc3ccccc3)CC(C(=O)N(C(C)C)C(C)C)=C2C)cc1 (stereo unspecified)	none
CCOC(=O)N1CCN(C(=O)CSc2nc3c([nH]c4ccccc43)c(=O)n2CCOC)CC1	TAAR1 antag 55.4 | TAAR1 nonsel count 28.2 | TAAR1 ant conf inactive | Ga16 nonsel ag inactive | TAAR1 ag count inactive
CCC(=O)Nc1cccc(-c2nnc(-c3cccc(NC(=O)CC)c3)o2)c1	TAAR1 antag 56 | TAAR1 nonsel count 22 | TAAR1 ant conf inactive | Ga16 nonsel ag inactive | TAAR1 ag count inactive
CN(Cc1ccccc1)C(=O)CCn1c(=O)oc2ccccc21	none
CCC1CN(C(=O)N2CCC(C(=O)NCc3ccccc3OC)CC2)c2cc(C)ccc2O1 (stereo unspecified)	TAAR1 antag 53.6 | TAAR1 nonsel count 28.6 | TAAR1 ant conf inactive | Ga16 nonsel ag inactive | TAAR1 ag count inactive
CN(C)CCCN(C(=O)c1ccc2ccccc2c1)c1nc2cc3c(cc2s1)OCO3	none

Bioassay records: PubChem, The Scripps Research Institute Molecular Screening Center
